This is a sample that favours compounds with a hit; in the whole collection about 3.2% have one here.
GPR7 antagonist = blocks human GPR7 receptor signaling. inhibition, % at 4.4 µM. 290,000 tested, 1.1% active. P48145. AID 1861. GPR7-expressing cells, fluorescence antagonist assay; in the data active = inhibition above about 16%, passing the limit was not always enough;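 note: cells stimulated with the agonist NPW; 0% = agonist with vehicle and 100% = vehicle without agonist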
Target sequence (P48145 whole entry, looked up): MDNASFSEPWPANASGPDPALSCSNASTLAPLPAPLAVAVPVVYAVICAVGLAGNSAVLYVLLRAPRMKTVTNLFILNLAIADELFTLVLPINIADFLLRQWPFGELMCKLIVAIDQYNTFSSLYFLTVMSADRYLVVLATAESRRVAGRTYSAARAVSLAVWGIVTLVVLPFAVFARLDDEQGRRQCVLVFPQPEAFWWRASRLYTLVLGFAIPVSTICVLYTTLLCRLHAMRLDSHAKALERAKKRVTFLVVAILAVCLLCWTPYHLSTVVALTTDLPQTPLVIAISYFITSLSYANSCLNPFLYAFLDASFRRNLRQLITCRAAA
TRPN1 ag = activates the zebrafish TRPN1 channel; activation, % at 3 µM; HEK293 zebrafish TRPN1-YFP, Fluo-8 calcium fluorescence; 100% = response to 87 µM carbachol; 220,000 tested, 0.18% active;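 active = activation above its plate's cutoff, the mean activation of test wells on that plate plus 3 SD, cut at about 19% in these data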;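 note: 0% = DMSO alone and 100% = 87 µM carbachol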
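Material: zebrafish TRPN1-YFP in HEK293 cells; Doses: single test compound dose, 3 µM nominal, 0.3% DMSO; Timing: dye loading 1 h at 37 °C, then 30 min room temperature; Technique: intracellular calcium fluorescence with Fluo-8; Benchmarks: high carbachol 87 µM, low DMSO alone.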
OX1R antag-1 = antagonists of human orexin 1 receptor; CHO/OX1R cells, Fluo-8 calcium fluorescence, orexin A; inhibition, % at 5 µM; 330,000 tested, 0.43% active;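 active = inhibition above its plate's threshold, mean inhibition of all tested compounds on the plate plus 3 SD, cut at about 37% in these data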;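 note: 0% = orexin A challenge wells and 100% = SB-334867-A antagonist wells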
Target sequence (O43613 whole entry, looked up): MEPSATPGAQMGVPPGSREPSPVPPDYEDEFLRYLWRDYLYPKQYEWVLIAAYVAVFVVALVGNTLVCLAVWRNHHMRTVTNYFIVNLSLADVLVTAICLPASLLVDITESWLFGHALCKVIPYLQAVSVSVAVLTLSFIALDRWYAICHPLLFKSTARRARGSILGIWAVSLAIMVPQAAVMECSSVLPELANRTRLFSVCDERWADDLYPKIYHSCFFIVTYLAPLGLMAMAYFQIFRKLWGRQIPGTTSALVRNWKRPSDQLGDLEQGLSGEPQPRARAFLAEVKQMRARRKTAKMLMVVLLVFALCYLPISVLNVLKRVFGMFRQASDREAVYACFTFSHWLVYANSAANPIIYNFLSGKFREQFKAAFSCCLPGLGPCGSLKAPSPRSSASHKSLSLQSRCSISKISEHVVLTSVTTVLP
OX1R antag-2 = blocks the human orexin 1 receptor; O43613; OX1R-expressing cells, FRET antagonist read-out; inhibition, % at 6.6 µM; 330,000 tested, 1.8% active; AID 485270; in the data active = inhibition mostly above about 38%, no sharp cut-off; inactive = mostly below about 40%;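 note: 0% = agonist challenge alone and 100% = reference antagonist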
TRPML3 ag = human mucolipin-3 channel agonism. Q8TDD5. activation, % at 3 µM. HEK293 TRPML3-YFP, Fluo-8 calcium fluorescence; 100% = the carbachol control signal. 220,000 tested, 0.29% active. AID 1448;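 active = activation above its plate's cutoff, the mean activation of the plate's test wells plus 3 SD, cut at about 12% in these data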;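 note: 0% = DMSO only wells and 100% = carbachol wells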
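Test system – HEK293 line with stable expression of human TRPML3-YFP channel · Control set – carbachol 87 µM final as high control (100%), DMSO as low control (0%) · Signal – Fluo-8 calcium dye fluorescence, ex 470-495, em 515-575 nm · Incubation – 1-h 37 °C dye load, 5-s basal, 120-s post-compound reads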
CHO parental Ca = counter-screen: ATP calcium response change in parental CHO cells; parental CHO-K1, ATP-induced calcium, Fluo-8 fluorescence; inhibition, % at 5.6 µM; AID 463079; 330,000 tested, 0.63% active;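 active = inhibition above that plate's mean sample inhibition plus 3 SD, cut at about 26% in these data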;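 note: 0% = ATP-challenged DMSO wells and 100% = DMSO wells without ATP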
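Assay system – parental CHO cells · Reagent – ATP stimulus · Detection – intracellular calcium via Fluo-8 no-wash fluorescent dye · Evaluation – percent inhibition of ATP-evoked calcium rise, normalized to controls · Controls – ATP wells versus no-ATP DMSO wells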
OX1R HTRF confirm = OX1R (human) antagonism, HTRF confirmed | AID 492964 | shares compounds with OX1R antag-2 | inhibition, % at 6.6 µM | OX1R-expressing cells, HTRF antagonist assay | 1,800 tested, 49% active; in the data active = inhibition above about 55%;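 note: CHO cells expressing OX1R stimulated with orexin A at about EC80; 0% = agonist challenge alone and 100% = reference antagonist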
CHO-K1 HTRF = counter-screen for OX1R antagonists: effect in parental CHO-K1 cells. shares compounds with OX1R antag-2. HTRF counterscreen. inhibition, % at 6.6 µM. 1,800 tested, 48% active; in the data active = inhibition above about 17%;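 note: 0% = agonist challenge with vehicle and 100% = vehicle alone without agonist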
Active calls of the source: *; . = not tested or not shown.

SMILES | GPR7 antagonist | TRPN1 ag | OX1R antag-1 | OX1R antag-2 | TRPML3 ag | CHO parental Ca | OX1R HTRF confirm | CHO-K1 HTRF
CC(C)CCNC(=O)C1CCN(S(=O)(=O)c2ccc(-n3cnnn3)cc2)CC1 | 9 | . | -26 | 6 | . | -9 | . | .
CCCCNC(=O)c1cc2c(=O)n3cccc(C)c3nc2n(CCN2CCOCC2)c1=N | 9 | 3 | -24 | 112* | 1 | -38 | 50 | 55*
CCOC(=O)C(C)/C(C)=N\Nc1ccc([N+](=O)[O-])cc1[N+](=O)[O-] (stereo unspecified) | -8 | -1 | 16 | 85* | 1 | 17 | 44 | 19*
CCCNC(=O)C(Cc1ccccc1)NS(=O)(=O)c1cccc2nsnc12 (stereo unspecified) | -12 | -2 | -9 | 126* | -1 | -23 | 38 | 27*
CN(C(=O)COC(=O)c1ccc(Br)c([N+](=O)[O-])c1)c1c(N)n(Cc2ccccc2)c(=O)[nH]c1=O | . | . | -11 | 28 | . | -4 | . | .
COC(=O)c1c(NC(=O)c2ccccc2)sc2c1CC(C)(C)NC2(C)C | -11 | 1 | -14 | 6 | 1 | -9 | . | .
CN(C)S(=O)(=O)c1ccc(C(=O)OCC(=O)Nc2ccccc2OC(F)F)cc1 | -6 | -1 | -2 | 5 | 1 | -5 | . | .
CCn1c2ccccc2c2cc(NC(=O)c3ccco3)ccc21 | 0 | -1 | 18 | 77* | 0 | -24 | 52 | 16
COc1ccc(CCN2C(=O)c3cccnc3C2=O)cc1OC | -5 | 1 | -11 | 82* | 0 | -6 | 31 | 21*
CC(C)[C@H](NC(=O)c1ccc(C(C)(C)C)cc1)C(=O)Nc1nnc(C2CC2)s1 | -5 | -1 | -30 | -12 | 1 | -43 | . | .
CCOC(=O)c1ccc(-c2c(C(=O)OCC)oc3cc(O)c(CC)cc3c2=O)o1 | -16 | -1 | 11 | 83* | -1 | -9 | 27 | 9
O=C(NC(=O)N1CCCCCC1)c1ccc(Cl)cc1 | -9 | . | -4 | 30 | . | -5 | . | .
COc1ccc(CN(C)C(=O)c2ccc3c(=O)n4c(nc3c2)CCC4)c(OC)c1 | . | . | -18 | 13 | . | -20 | . | .
CCNC1=C(Cl)C(=O)c2ccccc2C1=O | -4 | -1 | -15 | 178* | 0 | 8 | 58* | 93*
O=C(Nc1ccc(Cl)cc1)c1nc[nH]c1C(=O)NCCCNC(=O)c1[nH]cnc1C(=O)Nc1ccc(Cl)cc1 | . | . | -17 | 11 | . | -9 | . | .
O=C(N/N=C/c1c(Cl)[nH]c2ccccc12)c1ccc2c(c1)OCCO2 | 1 | 1 | 3 | 79* | 0 | 2 | 86* | -3
COC(CNC(=O)C1CC(=O)N(CCc2ccc(C)cc2)C1)OC (stereo unspecified) | -10 | . | -14 | -7 | . | 1 | . | .
CN(CC(=O)N1CCN(Cc2ccccc2)CC1)C(=O)Cc1ccc(Cl)c(Cl)c1 | . | . | -14 | 13 | . | -15 | . | .
CC(=O)N1CCN(C(=O)C(Cc2ccccc2)NC(=O)c2ccccc2)CC1 (stereo unspecified) | . | . | 11 | 5 | . | 1 | . | .
CCOC(=O)C(C)/C(C)=N/NC(N)=S (stereo unspecified) | -6 | 1 | -7 | 23 | 1 | 4 | . | .
COc1ccc(NC(=O)C2CCCN2S(=O)(=O)c2ccc(C)cc2)cc1 (stereo unspecified) | -4 | -1 | 2 | 27 | 0 | -8 | . | .
CNc1ccc(C(=O)c2ccccc2C(=O)O)cc1[N+](=O)[O-] | -1 | -1 | -21 | 80* | 0 | 1 | 25 | 36*
CC1CCCC(NC(=O)NC(=O)COC(=O)C2=NN(c3ccccc3)C(=O)CC2)C1C (stereo unspecified) | . | . | -9 | 2 | . | -20 | . | .
S=c1[nH]nc2nnc3ccccc3n12 | -6 | 0 | -11 | 85* | 0 | 2 | 88* | 79*
CC(=O)Oc1cccc2c1C(=O)c1c(OC(C)=O)cc(C(=O)O)cc1C2=O | -8 | 1 | -7 | 95* | 0 | 5 | 56* | 112*
SMILES | GPR7 antagonist | TRPN1 ag | OX1R antag-1 | OX1R antag-2 | TRPML3 ag | CHO parental Ca | OX1R HTRF confirm | CHO-K1 HTRF
Cc1ccc2nc(SCC(=O)c3ccc(O)cc3O)[nH]c2c1 | 8 | 0 | 3 | 81* | -1 | 3 | 79* | -5
CC(C)c1cc[n+](-c2nc([O-])sc2C=O)cc1 | 0 | 1 | 0 | 98* | 1 | 7 | 43 | 64*
COc1ccc(S(=O)(=O)Nc2ccccc2C(=O)NCc2cccnc2)cc1 | 3 | . | -6 | 8 | . | -21 | . | .
O=[N+]([O-])c1cc(-c2nc(-c3ccncc3)no2)cc([N+](=O)[O-])c1 | 3 | 0 | -31 | 78* | 0 | 0 | 72* | 63*
O=C(O)c1ccc(Nc2ncc([N+](=O)[O-])cc2[N+](=O)[O-])cc1 | -10 | 1 | -2 | 93* | 0 | -8 | 68* | 107*
COc1ccc(/C=C2\OC(=O)c3c(OC)cccc32)cc1OC | -6 | -1 | -17 | 78* | -1 | -17 | 66* | 3
O=C(COc1ccc(Br)cc1)Nc1ccncc1 | 2 | 2 | 18 | 22 | 1 | 10 | . | .
COC(=O)/C=c1/s/c(=C(/C#N)C(=O)N2CCOCC2)n(-c2ccccc2)c1=O | -11 | 2 | -2 | 118* | 0 | -7 | 38 | 49*
O=C(O)c1ccc(OCCN2CCCC2=O)cc1 | 14 | . | -9 | 22 | . | -13 | . | .
COc1cc(CN(C2CC2)S(=O)(=O)c2ccccc2Br)cc(OC)c1 | . | . | 16 | 28 | . | -48 | . | .
O=C(CSCCN1C(=O)c2ccccc2C1=O)Nc1ccc2ccccc2c1 | 3 | -1 | -3 | 81* | 1 | -22 | 51 | -2
Cn1cc(CNC(=O)c2cc(COc3ccc4c(c3)CCCC4)on2)cn1 | -10 | . | -17 | 2 | . | -15 | . | .
CC(NC(=O)COC(=O)c1ccc([N+](=O)[O-])s1)c1ccccc1 (stereo unspecified) | -6 | 0 | -10 | 81* | 1 | -10 | 24 | 17*
COc1ccc(NC(=O)c2nc(C)n(-c3ccc([N+](=O)[O-])cc3)n2)cc1 | -9 | -1 | -11 | 107* | 0 | -11 | 25 | 33*
Cc1ccc(C(=O)N/C(=C\c2ccc(Br)cc2)c2nc(=S)[nH][nH]2)cc1 | 0 | 0 | 8 | -1 | 1 | 8 | . | .
O=C(/C=C1\NC2(CCCC2)Cc2ccccc21)C(=O)N/N=C/c1ccccc1O | 4 | -1 | -11 | 82* | 1 | -27 | 47 | 5
O=C(c1ccc(-c2cccc(Cl)c2Cl)o1)N1CCOCC1 | 2 | -1 | -19 | 13 | 0 | -6 | . | .
O=C(NCC(=O)N1CCN(Cc2ccccc2)CC1)c1ccc(Cl)cc1 | -14 | . | -16 | 18 | . | -15 | . | .
O=C(O)CCNc1ccc(NCCC(=O)O)c2c1C(=O)c1ccccc1C2=O | -2 | . | -9 | 104* | . | 6 | 61* | 86*
CCOc1ccccc1N1CCN(C(=O)c2cc(-c3cc(OC)ccc3OC)nc3ccccc23)CC1 | -5 | . | -30 | 18 | . | -22 | . | .

High-throughput results as filed in PubChem BioAssay.
